Measurements: ChEMBL document CHEMBL1145253, “Synthesis and evaluation of 3D templates based on a taxane skeleton to circumvent P-glycoprotein-associated multidrug resistance of cancer” (Bioorg Med Chem Lett, 2005)

Tests used:
KB-G2 = assay: Inhibitory concentration against KB-G2 cells; conditions: Homo sapiens
KB 3-1 = assay: Inhibitory concentration against human KB-3-1 cells; format: functional, cell-based
How it was run: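 Cytotoxicity IC50 in two human KB lines: KB-G2, a multidrug-resistant line overexpressing P-glycoprotein (Val-185) and resistant to paclitaxel and vinblastine, and its parental drug-sensitive KB-3-1 line as the control. Both lines came from an outside academic lab.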

[1] = molecular target: ATP-dependent translocase ABCB1 (Homo sapiens, UniProt P08183); assay: Michaelis-Menten constant for human P-glycoprotein expressed in Sf9 cells
Chain of ATP-dependent translocase ABCB1 (P08183 whole entry): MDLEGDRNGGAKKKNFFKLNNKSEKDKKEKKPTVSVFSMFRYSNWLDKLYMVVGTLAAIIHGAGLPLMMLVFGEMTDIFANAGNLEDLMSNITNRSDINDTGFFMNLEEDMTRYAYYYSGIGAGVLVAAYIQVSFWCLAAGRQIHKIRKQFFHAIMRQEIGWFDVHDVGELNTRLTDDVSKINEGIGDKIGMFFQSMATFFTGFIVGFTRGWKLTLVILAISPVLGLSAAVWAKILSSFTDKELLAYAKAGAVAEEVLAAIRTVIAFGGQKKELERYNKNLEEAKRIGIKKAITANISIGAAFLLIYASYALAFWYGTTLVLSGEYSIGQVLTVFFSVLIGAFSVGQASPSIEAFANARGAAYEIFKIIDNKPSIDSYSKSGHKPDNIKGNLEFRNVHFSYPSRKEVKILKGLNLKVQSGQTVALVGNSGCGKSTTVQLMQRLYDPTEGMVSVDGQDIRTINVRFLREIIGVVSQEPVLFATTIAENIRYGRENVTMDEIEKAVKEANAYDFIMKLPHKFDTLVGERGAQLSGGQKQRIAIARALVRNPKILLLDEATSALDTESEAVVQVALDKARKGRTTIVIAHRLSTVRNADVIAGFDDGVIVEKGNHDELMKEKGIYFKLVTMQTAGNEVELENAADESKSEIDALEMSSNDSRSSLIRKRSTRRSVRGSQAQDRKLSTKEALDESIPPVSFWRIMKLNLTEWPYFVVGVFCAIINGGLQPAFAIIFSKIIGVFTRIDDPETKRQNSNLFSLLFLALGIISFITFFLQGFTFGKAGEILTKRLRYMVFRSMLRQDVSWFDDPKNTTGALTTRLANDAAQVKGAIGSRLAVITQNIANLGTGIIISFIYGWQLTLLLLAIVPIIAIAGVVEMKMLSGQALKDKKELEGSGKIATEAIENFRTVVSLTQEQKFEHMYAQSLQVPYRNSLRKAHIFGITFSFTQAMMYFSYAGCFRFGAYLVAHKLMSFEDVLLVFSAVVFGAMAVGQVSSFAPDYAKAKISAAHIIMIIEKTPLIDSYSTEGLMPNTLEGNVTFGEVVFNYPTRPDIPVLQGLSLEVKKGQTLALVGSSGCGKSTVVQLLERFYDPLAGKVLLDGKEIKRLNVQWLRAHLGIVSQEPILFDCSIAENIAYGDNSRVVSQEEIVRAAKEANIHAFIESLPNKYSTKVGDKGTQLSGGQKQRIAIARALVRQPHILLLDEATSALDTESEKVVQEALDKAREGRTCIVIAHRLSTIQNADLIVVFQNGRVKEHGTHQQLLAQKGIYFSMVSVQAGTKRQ

`COCOc1cccc2c1[C@@H]1OC(=O)O[C@]13CCC(C)=C(CO2)C3(C)C` was tested, and the IC50 (KB-G2) was over 50 µM and the IC50 (KB 3-1) was over 50 µM.
With `COCOc1ccc2c(c1)[C@@H]1OC(=O)O[C@]13CCC(C)=C(CO2)C3(C)C` the IC50 (KB-G2) was over 50 µM and the IC50 (KB 3-1) was over 50 µM.
`CC1=C2CC(=O)c3ccccc3[C@@H]3OC(=O)O[C@@]3(CC1)C2(C)C` gave an IC50 (KB-G2) of over 50 µM and an IC50 (KB 3-1) of over 50 µM.
`CC1=C2COc3ccccc3[C@@H]3OC(=O)O[C@@]3(CC1)C2(C)C` was tested, and the IC50 (KB-G2) was over 50 µM and the IC50 (KB 3-1) was over 50 µM.
`CC1=C2COCc3ccccc3[C@@H]3OC(=O)O[C@@]3(CC1)C2(C)C` showed an IC50 (KB-G2) of over 50 µM and an IC50 (KB 3-1) of over 50 µM.
`C=C1C2(C)CC[C@]3(OC(=O)O[C@H]3c3c(OCOC)cccc3C2=O)C1(C)C` gave an IC50 (KB-G2) of over 50 µM and an IC50 (KB 3-1) of over 50 µM.
`COCOc1ccc2c(c1)[C@@H]1OC(=O)O[C@]13CCC(C)=C(COC2)C3(C)C` gave an IC50 (KB-G2) of over 50 µM and an IC50 (KB 3-1) of over 50 µM.
With `COCOc1ccc2c(c1)[C@@H]1OC(=O)O[C@]13CCC(C)=C(CC2=O)C3(C)C` the IC50 (KB-G2) was over 50 µM and the IC50 (KB 3-1) was over 50 µM.
With `COc1ccc(CCN(C)CCCC(C#N)(c2ccc(OC)c(OC)c2)C(C)C)cc1OC` (stereo not given) the Km [1] was 2 µM.
`CC(=O)O[C@H]1C(=O)[C@@]2(C)[C@H]([C@H](OC(=O)c3ccccc3)[C@]3(O)C[C@H](OC(=O)[C@H](O)[C@@H](NC(=O)c4ccccc4)c4ccccc4)C(C)=C1C3(C)C)[C@]1(OC(C)=O)CO[C@@H]1C[C@@H]2O` [PACLITAXEL] showed an IC50 (KB-G2) of 0.6 µM, an IC50 (KB 3-1) of 0.0021 µM and a Km [1] of 0.7 µM.
